From ChEMBL document CHEMBL4400518, “Synthesis, antimicrobial and cytotoxic activities, and molecular docking studies of N-arylsulfonylindoles containing an aminoguanidine, a semicarbazide, and a thiosemicarbazide moiety” (Eur J Med Chem, 2019)
In brackets after ≈: the same amount, converted by molar mass.

What was measured:
Staphylococcus aureus [1] = assay: Antibacterial activity against Staphylococcus aureus CMCC(B) 26003 measured after 24 hrs by ELISA; assay type: functional; conditions: CMCC(B) 26003, 24 h
Outline: (§1)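 Broth microdilution MIC. Mid-log bacteria in MHB or TSB diluted 1000-fold, inoculated at 10^5 CFU/mL. Compounds added from DMSO stocks; final DMSO at most 0.05%. Incubation 24 h at 37 °C. Growth read as absorbance at 630 nm. MIC taken as the lowest concentration giving complete growth inhibition. Three independent experiments.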

Streptococcus pyogenes = assay: Antibacterial activity against Streptococcus pyogenes CMCC 32067 measured after 24 hrs by ELISA; assay type: functional; conditions: CMCC 32067, 24 h; outline: as §1
Escherichia coli [2] = assay: Antibacterial activity against Escherichia coli CMCC 44568 measured after 24 hrs by ELISA; assay type: functional; conditions: CMCC 44568, 24 h; outline: as §1
Pseudomonas aeruginosa [3] = assay: Antibacterial activity against Pseudomonas aeruginosa CMCC 27853 measured after 24 hrs by ELISA; assay type: functional; conditions: CMCC 27853, 24 h; outline: as §1
Staphylococcus aureus [4] = assay: Antibacterial activity against Staphylococcus aureus CMCC 25923 assessed as ratio of MIC after and before 16 passages at sub-MIC; assay type: functional
Outline: (§2)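 Resistance by serial passage. After an initial broth-dilution MIC, bacteria grown at MIC/2 were transferred to a fresh MIC assay every 22 h incubation, repeatedly. Norfloxacin was the comparator antibiotic. MIC was tracked against passage day.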

Staphylococcus aureus [5] = assay: Antibacterial activity against methicillin-resistant Staphylococcus aureus ATCC 33591 measured after 24 hrs by ELISA; assay type: functional; conditions: ATCC 33591, 24 h
Outline: (§3)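 Broth serial dilution MIC. Mid-log bacteria in Mueller-Hinton or Tryptone Soya broth, diluted 1000-fold and inoculated at 10^5 CFU/mL. Compounds from DMSO stock, final DMSO ≤0.05%. Incubated 24 h at 37 °C; growth read as absorbance at 630 nm. MIC is the lowest concentration giving complete growth inhibition. Three independent experiments.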

Enterococcus faecalis = assay: Antibacterial activity against Enterococcus faecalis CMCC 29212 measured after 24 hrs by ELISA; assay type: functional; conditions: CMCC 29212, 24 h; outline: as §1
Staphylococcus aureus [6] = assay: Antibacterial activity against methicillin-resistant Staphylococcus aureus ATCC 43300 measured after 24 hrs by ELISA; assay type: functional; conditions: ATCC 43300, 24 h; outline: as §3
Escherichia coli [7] = assay: Antibacterial activity against Escherichia coli CMCC 44568 assessed as ratio of MIC after and before 16 passages at sub-MIC; assay type: functional; outline: as §2
Escherichia coli [8] = assay: Antibacterial activity against multidrug-resistant Escherichia coli ATCC BAA-196 measured after 24 hrs by ELISA; assay type: functional; conditions: ATCC BAA-196, 24 h; outline: as §3
Escherichia coli [9] = assay: Antibacterial activity against Escherichia coli CMCC 25922 measured after 24 hrs by ELISA; assay type: functional; conditions: CMCC 25922, 24 h; outline: as §1
Bacillus subtilis = assay: Antibacterial activity against Bacillus subtilis CMCC 63501 measured after 24 hrs by ELISA; assay type: functional; conditions: CMCC 63501, 24 h; outline: as §1
Pseudomonas aeruginosa [10] = assay: Antibacterial activity against multidrug-resistant Pseudomonas aeruginosa ATCC BAA-2111 measured after 24 hrs by ELISA; assay type: functional; conditions: ATCC BAA-2111, 24 h; outline: as §3
Pseudomonas aeruginosa [11] = assay: Antibacterial activity against Pseudomonas aeruginosa CMCC 10104 measured after 24 hrs by ELISA; assay type: functional; conditions: CMCC 10104, 24 h; outline: as §1
Staphylococcus aureus [12] = assay: Antibacterial activity against Staphylococcus aureus CMCC 25923 measured after 24 hrs by ELISA; assay type: functional; conditions: CMCC 25923, 24 h; outline: as §1
Streptococcus pneumoniae = assay: Antibacterial activity against Streptococcus pneumoniae CMCC 31968 measured after 24 hrs by ELISA; assay type: functional; conditions: CMCC 31968, 24 h
[13] = Selectivity index, ratio of IC50 for HEK293T cells to MIC for Streptococcus pneumoniae CMCC 31968; assay type: toxicity; conditions: human, read-out: Selectivity Index
[14] = Selectivity index, ratio of IC50 for HEK293T cells to MIC for Streptococcus pyogenes CMCC 32067; assay type: toxicity; conditions: human, read-out: Selectivity Index
HEK-293T = assay: Cytotoxicity against HEK293T cells measured after 48 hrs by CCK8 assay; assay type: cell-based; conditions: Homo sapiens
Outline: (§4)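 Cells kept in DMEM with 10% FBS and penicillin-streptomycin at 37 °C, 5% CO2. About 1×10^4 cells per well attached for 24 h, then exposed for 48 h to 0.3, 1, 3, 10, 30 and 100 µmol/L of compound, in triplicate wells. CCK-8 added for 3 h, OD read at 450 nm. IC50 is the concentration inhibiting growth by 50%.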

[15] = Selectivity index, ratio of IC50 for HEK293T cells to MIC for methicillin-resistant Staphylococcus aureus ATCC 33591; assay type: toxicity; conditions: human, read-out: Selectivity Index
[16] = Selectivity index, ratio of IC50 for HEK293T cells to MIC for Bacillus subtilis CMCC 63501; assay type: toxicity; conditions: human, read-out: Selectivity Index
[17] = Selectivity index, ratio of IC50 for HEK293T cells to MIC for Enterococcus faecalis CMCC 29212; assay type: toxicity; conditions: human, read-out: Selectivity Index
[18] = Selectivity index, ratio of IC50 for HEK293T cells to MIC for multidrug-resistant Escherichia coli ATCC BAA-196; assay type: toxicity; conditions: human, read-out: Selectivity Index
[19] = Selectivity index, ratio of IC50 for HEK293T cells to MIC for Staphylococcus aureus CMCC(B) 26003; assay type: toxicity; conditions: human, read-out: Selectivity Index
[20] = Selectivity index, ratio of IC50 for HEK293T cells to MIC for Pseudomonas aeruginosa CMCC 10104; assay type: toxicity; conditions: human, read-out: Selectivity Index
SGC-7901 = assay: Cytotoxicity against human SGC7901 cells measured after 48 hrs by CCK8 assay; assay type: functional, cell-based; conditions: SGC-7901, 48 h; outline: as §4
[21] = Selectivity index, ratio of IC50 for HEK293T cells to MIC for multidrug-resistant Pseudomonas aeruginosa ATCC BAA-2111; assay type: toxicity; conditions: human, read-out: Selectivity Index
[22] = Selectivity index, ratio of IC50 for HEK293T cells to MIC for Pseudomonas aeruginosa CMCC 27853; assay type: toxicity; conditions: human, read-out: Selectivity Index
[23] = Selectivity index, ratio of IC50 for HEK293T cells to MIC for Staphylococcus aureus CMCC 25923; assay type: toxicity; conditions: human, read-out: Selectivity Index
[24] = Selectivity index, ratio of IC50 for HEK293T cells to MIC for Escherichia coli CMCC 25922; assay type: toxicity; conditions: human, read-out: Selectivity Index
[25] = Selectivity index, ratio of IC50 for HEK293T cells to MIC for methicillin-resistant Staphylococcus aureus ATCC 43300; assay type: toxicity; conditions: human, read-out: Selectivity Index
[26] = Selectivity index, ratio of IC50 for HEK293T cells to MIC for Escherichia coli CMCC 44568; assay type: toxicity; conditions: human, read-out: Selectivity Index
[27] = Cytotoxicity against human A590 cells measured after 48 hrs by CCK8 assay; assay type: functional, cell-based; outline: as §4

SMILES | MIC (Staphylococcus aureus [1]) [µM] | MIC (Streptococcus pyogenes) [µM] | MIC (Escherichia coli [2]) [µM] | MIC (Pseudomonas aeruginosa [3]) [µM] | Ratio (Staphylococcus aureus [4]) | MIC (Staphylococcus aureus [5]) [µM] | MIC (Enterococcus faecalis) [µM] | MIC (Staphylococcus aureus [6]) [µM] | Ratio (Escherichia coli [7]) | MIC (Escherichia coli [8]) [µM] | MIC (Escherichia coli [9]) [µM] | MIC (Bacillus subtilis) [µM] | MIC (Pseudomonas aeruginosa [10]) [µM] | MIC (Pseudomonas aeruginosa [11]) [µM] | MIC (Staphylococcus aureus [12]) [µM] | MIC (Streptococcus pneumoniae) [µM] | further results
CCn1cc(C(=O)O)c(=O)c2cc(F)c(N3CCNCC3)cc21 [NORFLOXACIN] | 0.39 (≈ 0.125 µg/mL) | > 401 | 0.39 (≈ 0.125 µg/mL) | 6.27 (≈ 2 µg/mL) | 32 | 0.78 (≈ 0.249 µg/mL) | 3.13 (≈ 1 µg/mL) | 1.57 (≈ 0.501 µg/mL) | 16 | 1.57 (≈ 0.501 µg/mL) | 0.39 (≈ 0.125 µg/mL) | 6.27 (≈ 2 µg/mL) | 3.13 (≈ 1 µg/mL) | 12.5 (≈ 4 µg/mL) | 0.39 (≈ 0.125 µg/mL) | > 401 | –
C/C(=N/NC(=N)N)c1cn(S(=O)(=O)c2ccc(C)cc2)c2ccc(Br)cc12 | 4.47 (≈ 2 µg/mL) | 286 (≈ 128 µg/mL) | 1.12 (≈ 0.502 µg/mL) | > 286 | 0 | 2.24 (≈ 1 µg/mL) | 8.94 (≈ 4.01 µg/mL) | 1.12 (≈ 0.502 µg/mL) | 0 | 0.56 (≈ 0.251 µg/mL) | 286 (≈ 128 µg/mL) | 4.47 (≈ 2 µg/mL) | > 71.6 | > 286 | 2.24 (≈ 1 µg/mL) | 2.24 (≈ 1 µg/mL) | selectivity ratio [13]: 25.2; selectivity ratio [14]: 0.2; IC50 (HEK-293T): 56.4 µM; selectivity ratio [15]: 25.2; selectivity ratio [16]: 12.6; selectivity ratio [17]: 6.31; selectivity ratio [18]: 101; selectivity ratio [19]: 12.6; selectivity ratio [20]: < 0.2; IC50 (SGC-7901): 1.51 µM; selectivity ratio [21]: < 0.79; selectivity ratio [22]: < 0.2; selectivity ratio [23]: 25.2; selectivity ratio [24]: 0.2; selectivity ratio [25]: 50.4; selectivity ratio [26]: 50.4; IC50 [27]: 4.44 µM
